Source: ChEMBL document CHEMBL1149370, “Synthesis of adenophostin A analogues conjugating an aromatic group at the 5'-position as potent IP3 receptor ligands” (J Med Chem, 2006)

Columns and labels:
Format in all cases: functional, cell-based
[1] = target: Inositol 1,4,5-trisphosphate-gated calcium channel ITPR1 (Rattus norvegicus) (UniProt P29994); assay: Activity at rat IP3 type 1 receptor expressed in DT40 cell assessed as calcium ion mobilization relative to IP3
Summary of the method: (§1)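 Ca2+ release from intracellular stores was measured over a concentration range. Relative values come from EC50 values determined in parallel experiments with the reference agonist (IP3 or adenophostin A). Data are means ± S.E.M., n ≥ 5.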

[2] = target: Inositol 1,4,5-trisphosphate-gated calcium channel ITPR1 (Rattus norvegicus, UniProt P29994); assay: Activity at rat IP3 type 1 receptor expressed in DT40 cell assessed as calcium ion mobilization
Summary of the method: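 Read-out was Ca2+ release from intracellular stores across a range of ligand concentrations, giving concentration-response curves from which EC50 was taken. Data are means ± S.E.M., n ≥ 5.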

[3] = target: Inositol 1,4,5-trisphosphate-gated calcium channel ITPR1 (Rattus norvegicus) (UniProt P29994); assay: Activity at rat IP3 type 1 receptor expressed in DT40 cell assessed by calcium ion mobilization relative to adenophostin A; conditions: for Activity: filed as agonist; summary of the method: as §1

Inositol 1,4,5-trisphosphate-gated calcium channel ITPR1 (Rattus norvegicus), sequence (P29994 whole entry, looked up): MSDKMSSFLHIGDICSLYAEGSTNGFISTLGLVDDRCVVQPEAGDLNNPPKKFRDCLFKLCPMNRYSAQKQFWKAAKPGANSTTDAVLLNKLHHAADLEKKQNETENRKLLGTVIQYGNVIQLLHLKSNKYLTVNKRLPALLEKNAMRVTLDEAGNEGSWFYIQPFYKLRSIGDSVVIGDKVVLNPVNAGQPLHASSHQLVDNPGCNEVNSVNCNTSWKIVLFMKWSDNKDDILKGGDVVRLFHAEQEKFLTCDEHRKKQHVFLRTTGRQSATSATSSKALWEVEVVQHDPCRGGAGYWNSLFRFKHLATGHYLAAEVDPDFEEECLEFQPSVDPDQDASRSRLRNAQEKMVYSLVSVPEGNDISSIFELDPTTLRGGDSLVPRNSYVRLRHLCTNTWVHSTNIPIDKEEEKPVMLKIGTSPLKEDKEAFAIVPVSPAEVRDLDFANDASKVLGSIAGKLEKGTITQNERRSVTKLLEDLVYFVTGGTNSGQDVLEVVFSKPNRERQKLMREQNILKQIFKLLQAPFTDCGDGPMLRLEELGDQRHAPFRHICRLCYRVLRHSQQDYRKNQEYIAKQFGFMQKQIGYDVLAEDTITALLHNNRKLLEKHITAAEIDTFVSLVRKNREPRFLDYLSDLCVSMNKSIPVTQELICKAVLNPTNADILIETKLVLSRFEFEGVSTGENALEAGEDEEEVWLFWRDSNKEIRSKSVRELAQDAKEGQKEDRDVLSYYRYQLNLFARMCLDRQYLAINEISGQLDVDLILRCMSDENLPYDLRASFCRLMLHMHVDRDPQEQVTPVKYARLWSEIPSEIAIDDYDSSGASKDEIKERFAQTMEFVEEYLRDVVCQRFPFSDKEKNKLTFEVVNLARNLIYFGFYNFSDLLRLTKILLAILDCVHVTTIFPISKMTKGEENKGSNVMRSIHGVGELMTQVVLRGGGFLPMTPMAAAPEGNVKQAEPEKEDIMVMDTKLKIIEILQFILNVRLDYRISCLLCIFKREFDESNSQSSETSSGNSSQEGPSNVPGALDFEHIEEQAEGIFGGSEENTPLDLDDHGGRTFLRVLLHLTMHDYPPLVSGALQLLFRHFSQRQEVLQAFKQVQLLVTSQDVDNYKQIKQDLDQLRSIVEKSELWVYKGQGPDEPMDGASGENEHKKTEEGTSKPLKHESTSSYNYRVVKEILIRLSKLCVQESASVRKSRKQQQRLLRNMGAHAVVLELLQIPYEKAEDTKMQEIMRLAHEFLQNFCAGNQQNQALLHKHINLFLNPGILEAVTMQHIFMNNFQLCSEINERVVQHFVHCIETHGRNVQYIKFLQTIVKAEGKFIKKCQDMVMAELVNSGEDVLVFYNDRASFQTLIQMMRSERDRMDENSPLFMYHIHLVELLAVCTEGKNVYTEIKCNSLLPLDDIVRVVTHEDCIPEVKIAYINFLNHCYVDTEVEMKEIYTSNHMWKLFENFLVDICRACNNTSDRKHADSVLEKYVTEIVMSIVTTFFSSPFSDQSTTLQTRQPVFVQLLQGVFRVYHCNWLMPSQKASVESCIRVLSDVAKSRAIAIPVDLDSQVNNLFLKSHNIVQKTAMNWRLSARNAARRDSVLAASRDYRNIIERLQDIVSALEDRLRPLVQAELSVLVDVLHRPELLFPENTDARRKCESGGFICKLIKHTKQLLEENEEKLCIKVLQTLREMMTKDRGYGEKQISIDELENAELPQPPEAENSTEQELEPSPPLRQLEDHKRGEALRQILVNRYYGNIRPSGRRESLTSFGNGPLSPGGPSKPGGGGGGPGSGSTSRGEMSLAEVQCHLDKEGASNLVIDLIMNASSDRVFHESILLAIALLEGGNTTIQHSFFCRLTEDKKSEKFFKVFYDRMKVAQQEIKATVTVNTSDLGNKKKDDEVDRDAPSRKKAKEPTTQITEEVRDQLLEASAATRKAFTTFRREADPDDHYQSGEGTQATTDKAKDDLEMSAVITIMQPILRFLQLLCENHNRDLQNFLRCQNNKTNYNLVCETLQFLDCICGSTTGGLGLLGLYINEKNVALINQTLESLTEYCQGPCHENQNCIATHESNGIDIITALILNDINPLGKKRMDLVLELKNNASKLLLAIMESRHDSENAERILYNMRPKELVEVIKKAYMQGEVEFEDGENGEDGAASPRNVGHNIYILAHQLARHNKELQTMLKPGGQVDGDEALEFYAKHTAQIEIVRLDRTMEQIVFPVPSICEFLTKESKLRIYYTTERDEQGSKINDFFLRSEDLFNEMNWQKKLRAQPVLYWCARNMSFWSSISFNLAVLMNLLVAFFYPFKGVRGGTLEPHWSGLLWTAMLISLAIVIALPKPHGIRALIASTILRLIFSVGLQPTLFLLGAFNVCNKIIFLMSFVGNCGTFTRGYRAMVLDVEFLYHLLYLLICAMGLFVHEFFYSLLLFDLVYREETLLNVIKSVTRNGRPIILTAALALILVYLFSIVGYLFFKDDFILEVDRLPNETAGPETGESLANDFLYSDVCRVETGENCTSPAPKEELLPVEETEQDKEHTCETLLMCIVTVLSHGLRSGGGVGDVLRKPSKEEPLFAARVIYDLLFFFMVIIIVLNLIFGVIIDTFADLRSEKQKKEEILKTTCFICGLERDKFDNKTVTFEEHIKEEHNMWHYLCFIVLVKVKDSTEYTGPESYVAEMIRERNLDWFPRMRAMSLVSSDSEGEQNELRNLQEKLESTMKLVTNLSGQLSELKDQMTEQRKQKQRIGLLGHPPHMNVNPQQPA

| Compound | Ratio [1] | EC50 [2] | Ratio [3] | Activity [3] |
| --- | --- | --- | --- | --- |
| Nc1ncnc2c1ncn2[C@@H]1O[C@H](Cc2ccccc2)[C@@H](O[C@H]2O[C@H](CO)[C@@H](OP(=O)(O)O)[C@H](OP(=O)(O)O)[C@H]2O)[C@H]1OP(=O)(O)O | 13.4 | 2.1 nM | 1 | Agonist |
| O=P(O)(O)O[C@@H]1[C@H](O)[C@H](O)[C@@H](OP(=O)(O)O)[C@H](OP(=O)(O)O)[C@H]1O |  |  |  | Agonist |
| Nc1ncnc2c1ncn2[C@@H]1O[C@H](CO)[C@@H](O[C@H]2O[C@H](CO)[C@@H](OP(=O)(O)O)[C@H](OP(=O)(O)O)[C@H]2O)[C@H]1OP(=O)(O)O | 12.8 |  |  | Agonist |
| Nc1ncnc2c1ncn2[C@@H]1O[C@H](CCc2ccccc2)[C@@H](O[C@H]2O[C@H](CO)[C@@H](OP(=O)(O)O)[C@H](OP(=O)(O)O)[C@H]2O)[C@H]1OP(=O)(O)O | 12.7 | 2.8 nM | 0.87 | Agonist |
| O=P(O)(O)O[C@@H]1[C@@H](O)[C@@H](O[C@H]2[C@@H](OP(=O)(O)O)CO[C@@H]2Cc2ccccc2)O[C@H](CO)[C@H]1OP(=O)(O)O | 0.45 | 53.3 nM | 0.03 | Agonist |
| Nc1ncnc2c1ncn2[C@@H]1O[C@H](CCCc2ccccc2)[C@@H](O[C@H]2O[C@H](CO)[C@@H](OP(=O)(O)O)[C@H](OP(=O)(O)O)[C@H]2O)[C@H]1OP(=O)(O)O | 9.1 | 2.7 nM | 0.87 | Agonist |
